Source: ChEMBL document CHEMBL1782009, “Synthesis and characterization of new types of halogenated and alkylated imidazolidineiminothiones and a comparative study of their antitumor, antibacterial, and antifungal activities” (Eur J Med Chem, 2011)
In brackets after ≈: the same amount, converted by molar mass.

Tests used:
Bacillus subtilis = assay: Antibacterial activity against Bacillus subtilis NCTC 1040 at 5 mg/ml after 24 hrs by agar disc diffusion method; format: functional; details: NCTC 1040, 24 h, read-out: DIZ
Summary of the method: (§1)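 Agar well-diffusion using 1 cm wells, each loaded with 100 of compound solution (5 mg/mL in DMF). Bacteria were maintained on nutrient agar and plated as a standard suspension. Plates were incubated 24 h at 35 °C, and inhibition zone diameters were measured.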

MCF7 [1] = assay: Cytotoxicity against human MCF7 cells assessed as surviving fraction at 12.5 ug/ml after 48 hrs by SRB assay relative to control; format: functional
Summary of the method: (§2)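 SRB assay per Skehan: compounds at 5.0, 12.5, 25 and 50 were added to cell monolayers in triplicate wells per dose for 48 h at 37 °C, 5% CO2. Cells were then fixed and stained with SRB, excess stain was removed with acetic acid, and bound dye was recovered in Tris EDTA. Surviving fraction was plotted against concentration, and IC50 was read from the dose–response curves.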

HepG2 [2] = assay: Cytotoxicity against human HepG2 cells assessed as surviving fraction at 50 ug/ml after 48 hrs by SRB assay relative to control; format: functional; summary of the method: as §2
Aspergillus flavus = assay: Antifungal activity against Aspergillus flavus at 5 mg/ml by agar disc diffusion method; format: functional; details: read-out: DIZ
MCF7 [3] = assay: Cytotoxicity against human MCF7 cells assessed as surviving fraction at 25 ug/ml after 48 hrs by SRB assay relative to control; format: functional; summary of the method: as §2
[4] = Antitumor activity against mouse EAC cells assessed as inhibition of cell viability at 100 ug/ml by Trypan blue assay; format: functional; details: Ehrlich
Summary of the method: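 EAC cells were taken by needle aspiration of ascitic fluid from preinoculated mice and diluted 1:10 in saline. Then 0.1 mL of cell suspension, 0.8 mL RPMI 1640 and 0.1 mL compound were incubated 2 h at 37 °C. Dead cells were counted by trypan blue exclusion, and % non-viable = non-viable/total cells × 100.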

MCF7 [5] = assay: Cytotoxicity against human MCF7 cells after 48 hrs by SRB assay; format: functional, cell-based; details: MCF7, 48 h; summary of the method: as §2
HepG2 [6] = assay: Cytotoxicity against human HepG2 cells assessed as surviving fraction at 5 ug/ml after 48 hrs by SRB assay relative to control; format: functional; summary of the method: as §2
HeLa [7] = assay: Cytotoxicity against human HeLa cells assessed as surviving fraction at 5 ug/ml after 48 hrs by SRB assay relative to control; format: functional; summary of the method: as §2
HeLa [8] = assay: Cytotoxicity against human HeLa cells assessed as surviving fraction at 12.5 ug/ml after 48 hrs by SRB assay relative to control; format: functional; summary of the method: as §2
HEp-2 [9] = assay: Cytotoxicity against human Hep2 cells assessed as surviving fraction at 25 ug/ml after 48 hrs by SRB assay relative to control; format: functional; summary of the method: as §2
Micrococcus luteus = assay: Antibacterial activity against Sarcina lutea ATCC 934 at 5 mg/ml after 24 hrs by agar disc diffusion method; format: functional; details: ATCC 934, 24 h, read-out: DIZ; summary of the method: as §1
HEp-2 [10] = assay: Cytotoxicity against human Hep2 cells assessed as surviving fraction at 12.5 ug/ml after 48 hrs by SRB assay relative to control; format: functional; summary of the method: as §2
Escherichia coli = assay: Antibacterial activity against Escherichia coli NCTC 10416 at 5 mg/ml after 24 hrs by agar disc diffusion method; format: functional; details: NCTC 10416, 24 h, read-out: DIZ; summary of the method: as §1
HeLa [11] = assay: Cytotoxicity against human HeLa cells assessed as surviving fraction at 50 ug/ml after 48 hrs by SRB assay relative to control; format: functional; summary of the method: as §2
MCF7 [12] = assay: Cytotoxicity against human MCF7 cells assessed as surviving fraction at 5 ug/ml after 48 hrs by SRB assay relative to control; format: functional; summary of the method: as §2
HepG2 [13] = assay: Cytotoxicity against human HepG2 cells after 48 hrs by SRB assay; format: functional, cell-based; details: HepG2, 48 h; summary of the method: as §2
HCT-116 [14] = assay: Cytotoxicity against human HCT116 cells assessed as surviving fraction at 5 ug/ml after 48 hrs by SRB assay relative to control; format: functional; summary of the method: as §2
HepG2 [15] = assay: Cytotoxicity against human HepG2 cells assessed as surviving fraction at 12.5 ug/ml after 48 hrs by SRB assay relative to control; format: functional; summary of the method: as §2
HEp-2 [16] = assay: Cytotoxicity against human Hep2 cells assessed as surviving fraction at 5 ug/ml after 48 hrs by SRB assay relative to control; format: functional; summary of the method: as §2
HepG2 [17] = assay: Cytotoxicity against human HepG2 cells assessed as surviving fraction at 25 ug/ml after 48 hrs by SRB assay relative to control; format: functional; summary of the method: as §2
HEp-2 [18] = assay: Cytotoxicity against human Hep2 cells after 48 hrs by SRB assay; format: functional, cell-based; details: HEp-2, 48 h; summary of the method: as §2
HeLa [19] = assay: Cytotoxicity against human HeLa cells assessed as surviving fraction at 25 ug/ml after 48 hrs by SRB assay relative to control; format: functional; summary of the method: as §2
Candida albicans = assay: Antifungal activity against Candida albicans IMRU 3669 at 5 mg/ml by agar disc diffusion method; format: functional; details: read-out: DIZ
HCT-116 [20] = assay: Cytotoxicity against human HCT116 cells assessed as surviving fraction at 50 ug/ml after 48 hrs by SRB assay relative to control; format: functional; summary of the method: as §2
HCT-116 [21] = assay: Cytotoxicity against human HCT116 cells assessed as surviving fraction at 12.5 ug/ml after 48 hrs by SRB assay relative to control; format: functional; summary of the method: as §2
HeLa [22] = assay: Cytotoxicity against human HeLa cells after 48 hrs by SRB assay; format: functional, cell-based; summary of the method: as §2
HCT-116 [23] = assay: Cytotoxicity against human HCT116 cells after 48 hrs by SRB assay; format: functional, cell-based; details: HCT-116, 48 h; summary of the method: as §2
Staphylococcus aureus = assay: Antibacterial activity against Staphylococcus aureus NCTC 7447 at 5 mg/ml after 24 hrs by agar disc diffusion method; format: functional; details: NCTC 7447, 24 h, read-out: DIZ; summary of the method: as §1
HEp-2 [24] = assay: Cytotoxicity against human Hep2 cells assessed as surviving fraction at 50 ug/ml after 48 hrs by SRB assay relative to control; format: functional; summary of the method: as §2
HCT-116 [25] = assay: Cytotoxicity against human HCT116 cells assessed as surviving fraction at 25 ug/ml after 48 hrs by SRB assay relative to control; format: functional; summary of the method: as §2
MCF7 [26] = assay: Cytotoxicity against human MCF7 cells assessed as surviving fraction at 50 ug/ml after 48 hrs by SRB assay relative to control; format: functional; summary of the method: as §2

Structure (SMILES) | zone of inhibition at 5000 µg/mL (Bacillus subtilis) [mm] | Activity (MCF7 [1]) | Activity (HepG2 [2]) | zone of inhibition at 5000 µg/mL (Aspergillus flavus) [mm] | Activity (MCF7 [3]) | inhibition at 100 µg/mL [4] [%] | IC50 (MCF7 [5]) [mg/L] | Activity (HepG2 [6]) | Activity (HeLa [7]) | Activity (HeLa [8]) | Activity (HEp-2 [9]) | zone of inhibition at 5000 µg/mL (Micrococcus luteus) [mm] | Activity (HEp-2 [10]) | zone of inhibition at 5000 µg/mL (Escherichia coli) [mm] | Activity (HeLa [11]) | Activity (MCF7 [12]) | IC50 (HepG2 [13]) [mg/L] | Activity (HCT-116 [14]) | zone of inhibition at 5000 µg/mL (Candida albicans) [mm] | zone of inhibition at 5000 µg/mL (Staphylococcus aureus) [mm] | other results
N=C1C(=S)N(c2ccc(Cl)cc2)C(=O)N1Cc1ccccc1 | 21 | 0.12 | 0.3 | 18 | 0.16 | 80 | 4.65 (≈ 14.1 µM) | 0.45 | 0.44 | 0.18 | 0.16 | 20 | 0.22 | 22 | 0.33 | 0.49 | 4.34 (≈ 13.2 µM) | 0.24 | 22 | 21 | Activity (HepG2 [15]): 0.22; Activity (HEp-2 [16]): 0.24; Activity (HepG2 [17]): 0.21; IC50 (HEp-2 [18]): 3.28 mg/L (≈ 9.95 µM); Activity (HeLa [19]): 0.29; Activity (HCT-116 [20]): 0.28; Activity (HCT-116 [21]): 0.22; IC50 (HeLa [22]): 9.68 mg/L (≈ 29.4 µM); IC50 (HCT-116 [23]): 4.19 mg/L (≈ 12.7 µM); Activity (HEp-2 [24]): 0.28; Activity (HCT-116 [25]): 0.16; Activity (MCF7 [26]): 0.2
N=C1C(=S)N(c2ccc(I)cc2)C(=O)N1Cc1ccccc1 | 15 | – | – | 15 | – | 30 | – | – | – | – | – | 12 | – | 14 | – | – | – | – | 13 | 15 | –
COc1ccc(N2C(=O)N(c3ccc(SC)cc3)C(=N)C2=S)c(OC)c1 | 18 | 0.49 | 0.24 | 14 | 0.19 | 70 | 12 (≈ 31 µM) | 0.69 | 0.74 | 0.37 | 0.2 | 18 | 0.49 | 19 | 0.22 | 0.68 | 11.8 (≈ 30.5 µM) | 0.74 | 20 | 18 | Activity (HepG2 [15]): 0.47; Activity (HEp-2 [16]): 0.71; Activity (HepG2 [17]): 0.19; IC50 (HEp-2 [18]): 12.1 mg/L (≈ 31.2 µM); Activity (HeLa [19]): 0.2; Activity (HCT-116 [20]): 0.35; Activity (HCT-116 [21]): 0.42; IC50 (HeLa [22]): 9.83 mg/L (≈ 25.4 µM); IC50 (HCT-116 [23]): 10.6 mg/L (≈ 27.4 µM); Activity (HEp-2 [24]): 0.27; Activity (HCT-116 [25]): 0.24; Activity (MCF7 [26]): 0.28
COc1ccc(N2C(=N)C(=S)N(c3ccc(OC)cc3OC)C2=O)cc1 | 20 | 0.17 | 0.23 | 17 | 0.18 | 80 | 3.28 (≈ 8.83 µM) | 0.42 | 0.21 | 0.16 | 0.21 | 24 | 0.2 | 24.5 | 0.23 | 0.25 | 4.34 (≈ 11.7 µM) | 0.35 | 22 | 20 | Activity (HepG2 [15]): 0.28; Activity (HEp-2 [16]): 0.36; Activity (HepG2 [17]): 0.19; IC50 (HEp-2 [18]): 3.89 mg/L (≈ 10.5 µM); Activity (HeLa [19]): 0.17; Activity (HCT-116 [20]): 0.29; Activity (HCT-116 [21]): 0.26; IC50 (HeLa [22]): 3.12 mg/L (≈ 8.4 µM); IC50 (HCT-116 [23]): 3.73 mg/L (≈ 10 µM); Activity (HEp-2 [24]): 0.28; Activity (HCT-116 [25]): 0.19; Activity (MCF7 [26]): 0.27
